For experiment [1], the target named is T1, ACE2 (Homo sapiens, UniProt Q9BYF1). Kind of experiment: ACE2 binding by microscale thermophoresis. The essentials:
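Seven-point twofold compound dilution series. MST at 45% excitation and medium MST power. Kd (± standard error) fitted from the change in normalized fluorescence. A poly-His peptide counterscreen was run under identical conditions.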
(Microscale thermophoresis detects binding through changes in fluorescence in a small temperature gradient.)

The target in experiment [2] is T1, ACE2. As to the kind of experiment: ACE2 enzymatic assay. Format: biochemical. The essentials: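 Fluorometric assay with His-tagged ACE2 extracellular domain at 0.2 nM final in PBS pH 7.4, 0.01% Tween-20, preincubated with compound for 15 min at RT. Then MCA-Ala-Pro-Lys(Dnp)-OH substrate was added (60 μM stock). Fluorescence read at 340/440 nm at 0 and 15 min, RT.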

Kd and IC50 data for one molecule are collected here from article PMC9236207 (ACS Pharmacology & Translational Science, 2022).

T1 sequence (Q9BYF1 18-740): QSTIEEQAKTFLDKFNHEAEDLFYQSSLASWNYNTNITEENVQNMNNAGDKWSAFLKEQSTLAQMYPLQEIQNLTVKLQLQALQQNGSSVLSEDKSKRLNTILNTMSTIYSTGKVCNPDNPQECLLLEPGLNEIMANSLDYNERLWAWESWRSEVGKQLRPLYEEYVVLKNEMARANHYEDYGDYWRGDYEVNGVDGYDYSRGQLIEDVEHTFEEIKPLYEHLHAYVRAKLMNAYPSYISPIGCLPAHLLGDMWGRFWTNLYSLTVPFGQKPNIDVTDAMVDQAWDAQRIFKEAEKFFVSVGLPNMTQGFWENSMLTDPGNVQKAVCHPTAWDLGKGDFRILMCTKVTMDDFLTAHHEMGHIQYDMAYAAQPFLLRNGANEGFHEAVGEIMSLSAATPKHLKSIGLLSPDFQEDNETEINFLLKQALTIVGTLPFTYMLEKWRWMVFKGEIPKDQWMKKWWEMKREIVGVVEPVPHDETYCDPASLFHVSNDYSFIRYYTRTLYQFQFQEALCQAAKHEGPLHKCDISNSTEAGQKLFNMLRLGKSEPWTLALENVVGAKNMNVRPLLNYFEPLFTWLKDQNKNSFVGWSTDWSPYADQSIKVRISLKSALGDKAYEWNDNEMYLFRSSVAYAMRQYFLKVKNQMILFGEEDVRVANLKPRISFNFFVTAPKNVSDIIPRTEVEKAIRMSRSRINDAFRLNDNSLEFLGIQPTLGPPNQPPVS

Broadly, the Kd is the equilibrium constant for the complex coming apart. Broadly, the IC50 is the concentration needed to halve the response being measured. Lower therefore signals greater potency in that assay. `CC(C)C[C@H](N[C@@H](Cc1cncn1Cc1cc(Cl)cc(Cl)c1)C(=O)O)C(=O)O` [MLN-4760] yielded a Kd in experiment [1] of 702 nM. Also, the IC50 in experiment [2] is 1.5 nM.
